# Screening data deposited in PubChem by several laboratories.
# CCR6 antag: antagonists of human CCR6 receptor. AID 493098. inhibition, % at 20 µM. hit rate 0.49% among 340,000. CHO-K1 CCR6 PathHunter beta-arrestin, luminescence, CCL20-stimulated. P51684;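 active = compounds whose inhibition of the agonist-driven luminescence signal at 20 µM reaches about 50%, limit read from the data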;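 also: cells stimulated with CCL20 at 14 nM final; plate controls were DMSO with CCL20 for no effect and DMSO without agonist for full effect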
# APJ antag: antagonists of human APJ apelin receptor | CHO-K1 APJ beta-arrestin complementation, luminescence | inhibition, % at 20 µM | AID 2521 | P35414 | hit rate 0.32% among 330,000;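 active = inhibition above about 40% at 20 µM, limit read from the data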;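 also: cells challenged with 10 nM apelin-13 agonist together with compound; plate controls were apelin-13 plus DMSO wells for no effect and DMSO wells lacking apelin-13 for full effect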
# EBI2 antag: antagonists of human EBI2 receptor. inhibition, % at 5 µM. AID 651636. P32249. hit rate 0.81% among 360,000. EBI2 beta-arrestin recruitment, luminescence, 7a,25-OHC stimulated; in the data active = inhibition above about 38%;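 also: enzyme fragment complementation signal reports receptor beta-arrestin coupling in cells; 0% = agonist plus DMSO wells and 100% = wells without agonist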
# Target sequence (P32249 whole entry, looked up, the tested form may be a part): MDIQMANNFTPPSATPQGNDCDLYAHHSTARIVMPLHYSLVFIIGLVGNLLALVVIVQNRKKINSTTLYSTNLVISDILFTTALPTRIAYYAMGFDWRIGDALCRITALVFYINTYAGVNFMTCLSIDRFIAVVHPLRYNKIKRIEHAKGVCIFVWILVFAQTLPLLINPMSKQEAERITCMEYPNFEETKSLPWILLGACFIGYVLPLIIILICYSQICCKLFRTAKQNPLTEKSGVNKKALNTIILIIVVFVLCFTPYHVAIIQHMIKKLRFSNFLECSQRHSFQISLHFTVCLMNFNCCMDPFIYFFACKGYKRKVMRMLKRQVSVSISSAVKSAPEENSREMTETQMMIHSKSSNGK
# HTR2A ag: activates the mouse 5-HT2A serotonin receptor; P35363; CHO-K1 mHTR2A beta-arrestin complementation, luminescence; percent of 30 µM serotonin response; activation, % at 7.6 µM; hit rate 0.66% among 360,000; AID 624169;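 active = activation above a run cutoff, the mean activation of all tested compounds plus 3 SD, cut at about 14% in these data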;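 also: 0% = plate median of compound wells and 100% = 30 µM serotonin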
# APJ agonist: activates the human apelin receptor APJ. P35414. CHO-K1 APJ PathHunter beta-arrestin, luminescence; 0% DMSO wells, 100% apelin. activation, % at 20 µM. hit rate 0.11% among 330,000;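 active = activation more than six SD over the plate average, tested at 20 µM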;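 also: 0% = DMSO alone and 100% = apelin-13 at 10 nM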
#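 assay system = CHO-K1 APJ beta-arrestin complementation cell line | input = cell density 1000 per well | dosing = compound 20 µM once, DMSO 1% | timing = compound 90 min 25 °C, reagent 1 h | measured by = luminescence from split beta-galactosidase complementation, Galacton Star/Emerald II substrate | read-out basis = APJ agonist activity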
# CXCR6 block: CXCR6 (human) receptor inhibition | inhibition, % at 20 µM | hit rate 0.36% among 360,000 | AID 602244 | CHO-K1 PathHunter CXCR6 beta-arrestin, luminescence | O00574; in the data active = inhibition above about 34%, passing the limit was not always enough;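 also: antagonist mode with CXCL16 agonist at 10 nM final; 0% = 10 nM CXCL16 with DMSO and 100% = unstimulated wells without agonist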
# OPRM1 ag: counter-screen for mouse HTR2A agonists: human mu opioid receptor agonists; shares compounds with HTR2A ag; U2OS OPRM1 beta-arrestin PathHunter, luminescence; DMSO 0%, DAMGO 9.3 µM 100%; activation, % at 9.3 µM; hit rate 5.3% among 2,300;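 active = mean activation above the mean of DMSO-only wells plus 3 SD, cut at about 0.5% in these data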
# HTR2A ag conf: confirmation of mouse HTR2A serotonin receptor agonists; CHO-K1 PathHunter beta-arrestin recruitment, luminescence; DMSO 0%, 30 µM serotonin 100%; shares compounds with HTR2A ag; AID 624381; activation, % at 7.6 µM; hit rate 19% among 2,300;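 active = mean activation across triplicates above the hit threshold derived in the original primary screen, cut at about 15% in these data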
# Starred values were filed as active, the others as inactive; nt = no result given. Hits are enriched below; roughly 2.1% of the tested compounds scored in any of these assays.
SMILES,CCR6 antag,APJ antag,EBI2 antag,HTR2A ag,APJ agonist,CXCR6 block,OPRM1 ag,HTR2A ag conf
COCCN(C(=O)CCCc1nc2ccccc2s1)c1c(N)n(CC(C)C)c(=O)[nH]c1=O,4,-56,0,9,1,-2,nt,nt
Cn1c(NCc2ccccc2O)nc2ccccc21,-5,-12,-3,-4,-5,0,nt,nt
Cc1cc(Cl)ccc1OCC(=O)OCC(=O)NC1CCS(=O)(=O)C1 (centres undefined),7,-3,-8,2,2,2,nt,nt
COC(=O)[C@H](Cc1ccccc1)NC(=O)Cn1cnc2c(OCc3ccccc3)ncnc21,-10,-13,-6,1,1,6,nt,nt
COc1ccc(OC)c(NC(=S)N(CCc2c(C)[nH]c3ccc(C)cc23)Cc2cccs2)c1,0,4,30,20*,-2,4,-1,4
CNCCCN1c2ccccc2CCc2ccccc21,8,15,-13,31*,-2,-2,-1,-7
COc1ccc(NC(=O)C2CCN(C(=O)Nc3ccc(C)cc3)CC2)cc1OC,5,-18,10,4,-1,-9,nt,nt
Cc1oc(C(C)(C)C)cc1C(=O)N1CCN(c2ncccc2C(F)(F)F)CC1,0,1,14,2,3,7,nt,nt
COc1ccccc1C(=O)NC(=O)Nc1nc(-c2ccccc2)cc(C(F)(F)F)n1,6,0,5,4,-2,-4,nt,nt
COc1cc(/C=C/C(=O)O)ccc1O,8,4,-5,0,-2,-5,nt,nt
COc1ccc(N2CCN(C(=O)CCS(=O)(=O)c3ccc4c(c3)CCN4C(=O)C3CC3)CC2)cc1,4,-12,-5,16*,1,-4,-1,-3
COCC(C)n1c(C)cc(C(=O)COC(=O)c2cnc(Cl)c(Cl)c2)c1C (centres undefined),-4,-12,5,15*,0,-13,0,-2
Cc1cc(C)c(OCCCNCc2ccccc2)c(Br)c1,15,9,31,20*,-3,-2,0,4
COc1ccc(NC(=O)C2CCN(S(=O)(=O)c3cccc4cccnc34)CC2)cc1OC,nt,2,-5,17*,-3,-4,0,-3
CC(C)(C)c1csc(Sc2ccc([N+](=O)[O-])cn2)n1,-8,5,0,18*,5,-10,0.7*,4
CSc1nc(C)cc(Oc2ccc(OCC(N)=O)nn2)n1,-4,-9,-4,0,-6,-1,nt,nt
CC1CC(C)(C)NC(=S)N1CCCC(=O)NCc1ccccc1 (centres undefined),-7,-1,3,15*,0,-6,-1,-1
CCN(CCCNC(=O)C1CCCN(S(=O)(=O)c2cnc[nH]2)C1)c1ccccc1 (centres undefined),6,2,-9,18*,8,-1,0,-2
O=c1c2ccccc2cnn1CCOc1cccc(Br)c1,20,14,3,-2,-1,10,nt,nt
COc1cc(/C=N/NC(=O)COc2cccc(F)c2)ccc1OS(=O)(=O)c1ccc(C)cc1,18,-17,24,-9,1,6,nt,nt
CC(=O)Nc1cc2c3c(cccc3c1)-c1ccccc1-2,-11,nt,-11,-5,nt,-8,nt,nt
CCCn1c(N2CCN(Cc3ccc(Cl)cc3)CC2)nc2ccccc21,26,18,20,22*,-3,8,0,13
